Measurements reported in ChEMBL document CHEMBL1629660, “Pharmacodynamics of tigecycline against phenotypically diverse Staphylococcus aureus isolates in a murine thigh model” (Antimicrob Agents Chemother, 2009).

Assays:
[1] = fAUC/MIC in community acquired methicillin-resistant Staphylococcus aureus isolate 156 infected-immunocompetent ICR mouse at 12.5 […], sc QD; assay type: functional
Procedure, shortened: (§1)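 Derived from neutropenic-mouse serum PK (HPLC, two-compartment fit) with ultrafiltration protein-binding correction, divided by modal MIC.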

[2] = fAUC/MIC in community acquired methicillin-resistant Staphylococcus aureus isolate 156 infected-immunocompetent ICR mouse at 1.56 […], sc QD; assay type: functional; procedure, shortened: as §1
[3] = fAUC/MIC in hospital-acquired methicillin-resistant Staphylococcus aureus isolate 56-infected neutropenic ICR mouse at 50% effective exposure index; assay type: functional
Procedure, shortened: (§2)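 Single-dose serum PK in infected neutropenic mice (sc 6.25–50 mg/kg; HPLC; two-compartment fit; AUC by trapezoidal rule; lower doses simulated). Free fraction from ultrafiltration of spiked mouse serum, in triplicate. Free exposures divided by modal MIC and plotted against 24-h log10 CFU change with a sigmoidal Emax model; EI50, EI80 and stasis values read from the fitted curves.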

[4] = fAUC/MIC in hospital-acquired methicillin-resistant Staphylococcus aureus isolate 152-infected neutropenic ICR mouse at 80% effective exposure index; assay type: functional; procedure, shortened: as §2
[5] = Protein binding in methicillin-sensitive Staphylococcus aureus ATCC 29213-infected neutropenic ICR mouse serum at 6.25 mg/kg, sc by HPLC; assay type: ADME, organism-based; set-up: dose 6.25 mg/kg, route subcutaneous; settings: read-out: PB (converted)
[6] = Tmax in neutropenic ICR mouse infected with Staphylococcus aureus ATCC 29213 at 50 mg/kg, sc by HPLC; assay type: ADME, organism-based; set-up: dose 50 mg/kg, route subcutaneous; settings: in vivo
Procedure, shortened: (§3)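 Neutropenic female ICR mice (cyclophosphamide 150 and 100 mg/kg ip, 4 days and 1 day before inoculation), both thighs inoculated im with ~10^7 CFU/ml of ATCC 29213. Single sc doses of 50, 25, 12.5 or 6.25 mg/kg. Cardiac blood taken from groups of six at 8–12 times over 0.5–24 h. Serum measured by HPLC (linear 0.05–5 µg/ml). Two-compartment fit by nonlinear least squares; AUC by trapezoidal rule.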

[7] = r2 for fAUC/MIC in community acquired methicillin-resistant Staphylococcus aureus isolate 156-infected neutropenic ICR mouse
[8] = r2 of fCmax/MIC in hospital-acquired methicillin-resistant Staphylococcus aureus isolate 56-infected neutropenic ICR mouse
[9] = Protein binding in methicillin-sensitive Staphylococcus aureus ATCC 29213-infected neutropenic ICR mouse serum at 12 µg/ml by HPLC; settings: read-out: PB (converted)
[10] = fAUC/MIC in community acquired methicillin-resistant Staphylococcus aureus isolate 147-infected neutropenic ICR mouse at 80% effective exposure index; assay type: functional; procedure, shortened: as §2
[11] = fAUC/MIC in hospital-acquired methicillin-resistant Staphylococcus aureus isolate 152-infected neutropenic ICR mouse at 50% effective exposure index; assay type: functional; procedure, shortened: as §2
[12] = fAUC/MIC in community acquired methicillin-resistant Staphylococcus aureus isolate 144-infected neutropenic ICR mouse at stasis dose; assay type: functional; procedure, shortened: as §2
[13] = AUC (0 to 24 hrs) in neutropenic ICR mouse infected with Staphylococcus aureus ATCC 29213 at 6.25 mg/kg, sc by HPLC; assay type: ADME, organism-based; set-up: time < 24 hr, dose 6.25 mg/kg, route subcutaneous; settings: plasma; procedure, shortened: as §3
Staphylococcus aureus [14] = assay: Antimicrobial activity against community acquired methicillin-resistant Staphylococcus aureus isolate 156 infected in neutropenic ICR mouse assessed as change in bacterial load at 12.5 […] after 24 hrs; assay type: functional
Procedure, shortened: (§4)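 Female ICR mice (~25 g) made neutropenic with cyclophosphamide 150 and 100 mg/kg ip, 4 and 1 days before infection. Each thigh inoculated im with 0.1 ml of ~10^7 CFU/ml from an overnight subculture. Tigecycline sc (0.2 ml) given 2 h later as single or multiple doses of 1.56–50 mg/kg, 1.56–400 mg/kg/day, 3 mice/group. Saline-injected controls. Thighs harvested at 24 h, homogenized in saline, plated on blood agar; log10 CFU change vs 0-h controls.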

[15] = Elimination half life in neutropenic ICR mouse infected with methicillin-sensitive Staphylococcus aureus ATCC 29213 at 6.25 mg/kg, sc by HPLC; assay type: ADME, organism-based; set-up: dose 6.25 mg/kg, route subcutaneous; settings: in vivo, read-out: beta t1/2 (converted); procedure, shortened: as §3
Acinetobacter baumannii = assay: Antimicrobial activity against carbapenem-intermediate,-resistant Acinetobacter baumannii assessed as decrease in bacterial count at 0.7 times of MIC after 24 hrs by time kill analysis; assay type: functional
[16] = fAUC/MIC in hospital-acquired methicillin-resistant Staphylococcus aureus isolate 152-infected neutropenic ICR mouse at stasis dose; assay type: functional; procedure, shortened: as §2
[17] = r2 for fAUC/MIC in community acquired methicillin-resistant Staphylococcus aureus isolate 144-infected neutropenic ICR mouse
[18] = fAUC/MIC in community acquired methicillin-resistant Staphylococcus aureus isolate 147-infected neutropenic ICR mouse at stasis dose; assay type: functional; procedure, shortened: as §2
[19] = Elimination half life in neutropenic ICR mouse infected with methicillin-sensitive Staphylococcus aureus ATCC 29213 at 25 mg/kg, sc by HPLC; assay type: ADME, organism-based; set-up: dose 25 mg/kg, route subcutaneous; settings: in vivo, read-out: beta t1/2 (converted); procedure, shortened: as §3
[20] = fAUC/MIC in community acquired methicillin-resistant Staphylococcus aureus isolate 144-infected neutropenic ICR mouse at 50% effective exposure index; assay type: functional; procedure, shortened: as §2
[21] = fAUC/MIC in community acquired methicillin-resistant Staphylococcus aureus isolate 156 infected-immunocompetent ICR mouse at 6.25 […], sc QD; assay type: functional; procedure, shortened: as §1
Staphylococcus aureus [22] = assay: Antimicrobial activity against community acquired methicillin-resistant Staphylococcus aureus isolate 156 infected in immunocompetent ICR mouse assessed as reduction in bacterial load at 1.56 […] after 24 hrs; assay type: functional
Procedure, shortened: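 Non-neutropenic ICR mice (no cyclophosphamide). Each thigh inoculated im with 0.1 ml of ~10^8 CFU/ml. Tigecycline given sc once daily at 1.56, 3.13, 6.25 or 12.5 mg/kg starting 2 h post-infection, 3 mice/group. Thighs harvested at 24 h, homogenized, plated on blood agar; log10 CFU change vs 0-h controls.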

[23] = r2 for fAUC/MIC in hospital-acquired methicillin-resistant Staphylococcus aureus isolate 152-infected neutropenic ICR mouse
Staphylococcus aureus [24] = assay: Antimicrobial activity against community acquired methicillin-resistant Staphylococcus aureus isolate 156 infected in neutropenic ICR mouse assessed as change in bacterial load after 24 hrs; assay type: functional; procedure, shortened: as §4
[25] = fAUC/MIC in community acquired methicillin-resistant Staphylococcus aureus isolate 156 infected-immunocompetent ICR mouse at […], sc QD; assay type: functional
Staphylococcus aureus [26] = assay: Antimicrobial activity against hospital-acquired methicillin-resistant Staphylococcus aureus isolate 152 infected in neutropenic ICR mouse assessed as change in bacterial load after 24 hrs; assay type: functional; procedure, shortened: as §4
[27] = fAUC/MIC in community acquired methicillin-resistant Staphylococcus aureus isolate 156-infected neutropenic ICR mouse at 50% effective exposure index; assay type: functional; procedure, shortened: as §2
Staphylococcus aureus [28] = assay: Antimicrobial activity against community acquired methicillin-resistant Staphylococcus aureus isolate 156 infected in neutropenic ICR mouse assessed as change in bacterial load at 6.25 […] after 24 hrs; assay type: functional; procedure, shortened: as §4
Staphylococcus aureus [29] = assay: Antimicrobial activity against community acquired methicillin-resistant Staphylococcus aureus isolate 147 infected in neutropenic ICR mouse assessed as change in bacterial load after 24 hrs; assay type: functional; procedure, shortened: as §4

## CN(C)c1cc(NC(=O)CNC(C)(C)C)c(O)c2c1C[C@H]1C[C@H]3[C@H](N(C)C)C(O)=C(C(N)=O)C(=O)[C@@]3(O)C(O)=C1C2=O [TIGECYCLINE]
[1]
  fAUC/MIC: 8.8
[2]
  fAUC/MIC: 1.8
[3]
  fAUC/MIC: 2.5
[4]
  fAUC/MIC: 2.8
[5]
  fraction unbound: 0.188
[6]
  Tmax: 0.74 h
[7]
  r2: 0.97
[8]
  r2: 0.704
[9]
  fraction unbound: 0.08
[10]
  fAUC/MIC: 3.5
[11]
  fAUC/MIC: 1.5
[12]
  fAUC/MIC: 2.6
[13]
  AUC(0-t) at 24 h: 4.8 µg·h/mL
Staphylococcus aureus [14]
  log10CFU/ml: -1.1
[15]
  half-life: 10.5 h
Acinetobacter baumannii
  log10cfu: 2
[16]
  fAUC/MIC: 1.6
[17]
  r2: 0.954
[18]
  fAUC/MIC: 1.7
[19]
  half-life: 11.8 h
[20]
  fAUC/MIC: 2.2
[21]
  fAUC/MIC: 7.2
Staphylococcus aureus [22]
  log10cfu: 1.6
[23]
  r2: 0.997
Staphylococcus aureus [24]
  log10CFU/ml: 2.1
[25]
  fAUC/MIC: 3.6
Staphylococcus aureus [26]
  log10CFU/ml: 1.8
[27]
  fAUC/MIC: 5.1
Staphylococcus aureus [28]
  log10CFU/ml: 0.1
Staphylococcus aureus [29]
  log10CFU/ml: 1.8
